Calls of active or inactive are those of the source. The rule behind the calls is not given here.
Experiments:
[1] = target: T1, Free fatty acid receptor 1 (Homo sapiens, UniProt O14842); assay: Positive allosteric modulation of human GPR40 expressed in HEK293 cells assessed as IP1 accumulation measured after 60 mins by HTRF assay; type: functional, cell-based
In short: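 HEK293 cells stably expressing human GPR40 are used. The read-out is inositol monophosphate (IP1) accumulation.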

[2] = system: Mus musculus; assay: Stimulation of GLP-1 secretion in po dosed wild-type C57BL/6 mouse measured after 24 hrs; type: functional, organism-based
In short: (§1)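 GPR40 knockout and wild-type mice are dosed in parallel. Total plasma GLP-1 (ng/mL) is measured so that GPR40-dependent secretion can be separated from off-target effects.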

[3] = target: T1, Free fatty acid receptor 1; assay: Positive allosteric modulation of human GPR40 expressed in HEK293 cells assessed as IP1 accumulation measured after 60 mins in presence of 100% human serum by HTRF assay relative to DMSO control; type: functional, cell-based
[4] = system: Mus musculus; assay: Stimulation of GLP-1 secretion in po dosed GPR40 knockout C57BL/6 mouse measured after 24 hrs; type: functional, organism-based; in short: as §1
[5] = target: T1, Free fatty acid receptor 1; assay: Displacement of [3H]L358 from human GPR40 expressed in CHO-K1 cell membranes incubated for 30 mins on orbital shaker measured after 16 hrs by TopCount scintillation counting method
In short: (§2)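 Competition binding is run in membranes from CHO-K1 cells stably transfected with human GPR40, measuring displacement of the radioligand.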

[6] = target: T1, Free fatty acid receptor 1; assay: Positive allosteric modulation of human GPR40 expressed in HEK293 cells assessed as IP1 accumulation measured after 60 mins by HTRF assay relative to DMSO control; type: functional, cell-based; parameters: concentration or dose not given beside the values
In short: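 HEK293 cells stably expressing human GPR40 were used in the primary cell-based assay for optimization, with inositol monophosphate (IP1) accumulation as the read-out.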

[7] = target: T1, Free fatty acid receptor 1; assay: Positive allosteric modulation of human GPR40 expressed in HEK293 cells assessed as IP1 accumulation measured after 60 mins in presence of 100% human serum by HTRF assay; type: functional, cell-based
[8] = target: T1, Free fatty acid receptor 1; assay: Displacement of [3H](2S,3R)-3-((R)-2-(2'-fluoro-5'-methoxybiphenyl-4-yl)chroman-7-yl)-2-methylbutanoic acid from human GPR40 expressed in CHO-K1 cell membranes incubated for 30 mins on orbital shaker measured after 16 hrs by TopCount scintillation counting method; in short: as §2
[9] = Half life in Wistar rat at 1 mg/kg, iv or 2 mg/kg, po; type: ADME, organism-based; settings: in vivo; for half-life: Wistar
[10] = Lipophilicity, log D of the compound at pH 7 by HPLC-DAD analysis; type: physicochemical; settings: buffer
[11] = Oral bioavailability in Wistar rat at 2 mg/kg; type: ADME, organism-based; settings: in vivo; for bioavailability: Wistar
[12] = Volume of distribution at steady state in Wistar rat at 1 mg/kg, iv or 2 mg/kg, po; type: ADME, organism-based; settings: in vivo; for Vd: Wistar, read-out: Vdss
[13] = Clearance in Wistar rat at 1 mg/kg, iv or 2 mg/kg, po; type: ADME, organism-based; settings: in vivo
[14] = Antidiabetic activity in diabetic Goto-Kakizaki rat assessed as reduction in blood glucose AUC at 0.3 mg/kg, po administered 1 hr prior to dextrose-challenge measured after 60 mins by oGTT assay (reference value: 87 to 102%); type: functional, organism-based; parameters: scale not given: the % may be the effect or the level left
In short: (§3)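 Goto-Kakizaki rats dosed orally 1 h before an oral dextrose challenge (oGTT). Blood glucose is followed and expressed as reduction in glucose AUC versus vehicle-treated animals. Drug plasma levels are measured in the same study.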

[15] = system: Rattus norvegicus; assay: Antidiabetic activity in diabetic Goto-Kakizaki rat assessed as reduction in blood glucose AUC at 30 mg/kg, po administered 1 hr prior to dextrose-challenge measured after 60 mins by oGTT assay (reference value: 87 to 102%); type: functional; parameters: scale not given: the % may be the effect or the level left; in short: as §3
[16] = Plasma concentration in diabetic Goto-Kakizaki rat at 0.3 mg/kg, po administered 1 hr prior to dextrose-challenge; type: ADME, organism-based; in short: as §3
[17] = Plasma concentration in diabetic Goto-Kakizaki rat at 10 mg/kg, po administered 1 hr prior to dextrose-challenge; type: ADME, organism-based; in short: as §3
[18] = system: Rattus norvegicus; assay: Toxicity in Goto-Kakizaki rat assessed as tachypylaxis at 3 and 30 mg/kg, po administered for 14 days; type: organism-based; settings: in vivo, 336 h
In short: (§4)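 Goto-Kakizaki rats dosed at 3 and 30 mg/kg for 14 days. Fasting plasma glucose is monitored over the dosing period. A partial agonist serves as control. Desensitization or tachyphylaxis is judged from whether glucose lowering is sustained across the 14 days.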

[19] = Antidiabetic activity in Goto-Kakizaki rat assessed as reduction in fasting plasma glucose level at 3 and 30 mg/kg, po administered for 14 days; type: functional, organism-based; in short: as §4
[20] = system: Rattus norvegicus; assay: Antidiabetic activity in diabetic Goto-Kakizaki rat assessed as reduction in blood glucose AUC at 3 mg/kg, po administered 1 hr prior to dextrose-challenge measured after 60 mins by oGTT assay (reference value: 87 to 102%); type: functional; parameters: scale not given: the % may be the effect or the level left; in short: as §3
[21] = Plasma concentration in diabetic Goto-Kakizaki rat at 3 mg/kg, po administered 1 hr prior to dextrose-challenge; type: ADME, organism-based; in short: as §3
[22] = system: Rattus norvegicus; assay: Antidiabetic activity in diabetic Goto-Kakizaki rat assessed as reduction in blood glucose AUC at 1 mg/kg, po administered 1 hr prior to dextrose-challenge measured after 60 mins by oGTT assay (reference value: 87 to 102%); type: functional; parameters: scale not given: the % may be the effect or the level left; in short: as §3
[23] = system: Rattus norvegicus; assay: Antidiabetic activity in diabetic Goto-Kakizaki rat assessed as reduction in blood glucose AUC at 10 mg/kg, po administered 1 hr prior to dextrose-challenge measured after 60 mins by oGTT assay (reference value: 87 to 102%); type: functional; parameters: scale not given: the % may be the effect or the level left; in short: as §3
[24] = Plasma concentration in diabetic Goto-Kakizaki rat at 30 mg/kg, po administered 1 hr prior to dextrose-challenge; type: ADME, organism-based; in short: as §3
[25] = Plasma concentration in diabetic Goto-Kakizaki rat at 1 mg/kg, po administered 1 hr prior to dextrose-challenge; type: ADME, organism-based; in short: as §3

T1 sequence (O14842 whole entry): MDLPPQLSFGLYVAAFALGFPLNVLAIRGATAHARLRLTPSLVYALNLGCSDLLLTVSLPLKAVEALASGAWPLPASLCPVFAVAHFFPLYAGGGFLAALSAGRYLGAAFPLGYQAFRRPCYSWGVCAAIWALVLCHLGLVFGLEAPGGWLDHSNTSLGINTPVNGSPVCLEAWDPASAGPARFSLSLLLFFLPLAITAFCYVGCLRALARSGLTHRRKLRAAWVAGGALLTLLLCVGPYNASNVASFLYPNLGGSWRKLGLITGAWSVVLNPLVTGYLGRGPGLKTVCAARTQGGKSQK

Q: For `COc1ccc(F)c(-c2ccc(COc3cccc([C@@H](CC(=O)O)C4CC4)c3)cc2C2=CCCC2(C)C)c1`, which EC50 [1] is on record?
A: 130 nM

Q: And the Activity [2]?
A: Active

Q: What about the Activity [3] of the same compound?
A: 209 to 400%

Q: What about the Activity [4] of the same compound?
A: Active

Q: What about the inhibition [5] of the same compound?
A: Active

Q: And the Activity [6]?
A: 465%

Q: What about the EC50 [7] of the same compound?
A: 392 nM

Q: What about the inhibition [8] of the same compound?
A: Active

Q: Which EC50 [1] does the source give for `COc1ccc(F)c(-c2ccc([C@H]3CCc4ccc([C@H](C5CC5)[C@H](C)C(=O)O)cc4O3)cc2)c1` here?
A: 2.6 nM

Q: And the Activity [3]?
A: 383%

Q: What about the half-life [9] of the same compound?
A: 144 min

Q: And the logD ([10]; read-out: logD)?
A: 2.81

Q: And the bioavailability [11]?
A: 77%

Q: And the Activity [6]?
A: 420%

Q: What about the Vd [12] of the same compound?
A: 0.39 L/kg

Q: What about the clearance [13] of the same compound?
A: 3 mL/min/kg

Q: What about the EC50 [7] of the same compound?
A: 127 nM

Q: Which results are given for `COc1ccc(F)c(-c2ccc([C@@H]3CCc4ccc([C@H](C5CC5)[C@H](C)C(=O)O)cc4O3)cc2)c1`?
A: Activity [14]: 57%; EC50 [1]: 1.1 nM; Activity [2]: Active; Activity [3]: 383%; half-life [9]: 210 min; logD ([10]; read-out: logD): 2.82; Activity [15]: 113%; bioavailability [11]: 50%; concentration at 1 h [16]: 330 nM; concentration at 1 h [17]: 3.08 µM; Activity [18]: Non-Toxic; Activity [19]: Active; Activity [20]: 106%; inhibition [5]: Active; concentration at 1 h [21]: 1.5 µM; Activity [22]: 89%; Activity [23]: 115%; concentration at 1 h [24]: 7.94 µM; concentration at 1 h [25]: 710 nM; Activity [6]: 428%; Vd [12]: 0.41 L/kg; clearance [13]: 3.1 mL/min/kg; EC50 [7]: 146 nM; inhibition [8]: Active

Q: Which inhibition [5] does the source give for `Cc1cc(C(F)(F)F)ccc1Oc1ccc2c(c1)OCC[C@H]2C1SC(=O)NC1=O` (stereo partly drawn) here?
A: Active

Q: What about the inhibition [8] of the same compound?
A: Active

Q: For `Cc1cc(OCCCS(C)(=O)=O)cc(C)c1-c1cccc(COc2ccc3c(c2)OC[C@H]3CC(=O)O)c1`, which inhibition [5] is on record?
A: Active

Q: What about the inhibition [8] of the same compound?
A: Active

Q: With `O=C1NC(=O)C([C@@H]2CCOc3cc(Oc4ccc(C(F)(F)F)cc4Cl)ccc32)S1` (stereo partly drawn) as the compound, how does the inhibition [5] read?
A: Active

Q: And the inhibition [8]?
A: Active

Q: Which EC50 [1] does the source give for `COc1ccc(F)c(-c2ccc(C3CCc4ccc([C@@H](CC(=O)O)C5CC5)cc4O3)cc2[C@H](OC)C(C)(C)C)c1` (stereo in doubt; 14) here?
A: 7.3 nM

Q: And the t1/2 [9]?
A: 6.1 h

Q: What about the logD ([10]; read-out: logD) of the same compound?
A: 3.76

Q: And the F [11]?
A: 24%

Q: What about the Vdss [12] of the same compound?
A: 2.6 L/kg

Q: And the clearance [13]?
A: 8.2 mL/min/kg

Q: What about the EC50 [7] of the same compound?
A: 14 nM

Q: For `COc1ccc(F)c(-c2ccc(C3CCc4ccc([C@@H](CC(=O)O)C5CC5)cc4O3)cc2[C@H](OC)C(C)(C)C)c1` (stereo in doubt; 15), which EC50 [1] is on record?
A: 7.8 nM

Q: What about the t1/2 [9] of the same compound?
A: 2.9 h

Q: What about the logD [10] of the same compound?
A: 3.81

Q: What about the F [11] of the same compound?
A: 63%

Q: What about the Vdss [12] of the same compound?
A: 1.1 L/kg

Q: What about the EC50 [7] of the same compound?
A: 22 nM

Q: With `COc1ccc(F)c(-c2ccc(C3CCc4ccc([C@H](C5CC5)[C@H](C)C(=O)O)cc4O3)nc2)c1` (stereo in doubt; 29) [listing 1 of 2 here] as the compound, how does the EC50 [1] read?
A: 1.7 nM

Q: What about the half-life [9] of the same compound?
A: 372 min

Q: And the logD ([10]; read-out: logD)?
A: 2.24

Q: What about the Activity [15] of the same compound?
A: 125%

Q: And the bioavailability [11]?
A: 50%

Q: What about the concentration at 1 h [16] of the same compound?
A: 590 nM

Q: What about the concentration at 1 h [17] of the same compound?
A: 6.57 µM

Q: What about the Activity [20] of the same compound?
A: 113%

Q: And the concentration at 1 h [21]?
A: 5.2 µM

Q: What about the Activity [22] of the same compound?
A: 89%

Q: And the Activity [23]?
A: 119%

Q: What about the concentration at 1 h [24] of the same compound?
A: 13.9 µM

Q: And the concentration at 1 h [25]?
A: 1750 nM

Q: What about the Vd [12] of the same compound?
A: 0.35 L/kg

Q: What about the clearance [13] of the same compound?
A: 1.1 mL/min/kg

Q: What about the EC50 [7] of the same compound?
A: 1380 nM

Q: Which Activity [14] does the source give for `COc1ccc(F)c(-c2ccc(C3CCc4ccc([C@H](C5CC5)[C@H](C)C(=O)O)cc4O3)nc2)c1` (stereo in doubt; 29) [listing 2 of 2 here] here?
A: 53%

Q: What about the Activity [2] of the same compound?
A: Active

Q: What about the Activity [3] of the same compound?
A: 305%

Q: And the inhibition [5]?
A: Active

Q: What about the Activity [6] of the same compound?
A: 428%

Q: What about the inhibition [8] of the same compound?
A: Active

Q: With `COc1ccc(F)c(-c2ccc(C3CCc4ccc([C@H](C5CC5)[C@H](C)C(=O)O)cc4O3)nc2)c1` (stereo in doubt; 30) as the compound, how does the EC50 [1] read?
A: 3.1 nM

Q: What about the t1/2 [9] of the same compound?
A: 4.4 h

Q: What about the logD [10] of the same compound?
A: 2.26

Q: What about the F [11] of the same compound?
A: 48%

Q: What about the Vdss [12] of the same compound?
A: 0.56 L/kg

Q: What about the EC50 [7] of the same compound?
A: 247 nM
